Source: ChEMBL document CHEMBL1131289, “2-Nitrophenylcarbamoyl-(S)-prolyl-(S)-3-(2-naphthyl)alanyl-N-benzyl-N - methylamide (SDZ NKT 343), a potent human NK1 tachykinin receptor antagonist with good oral analgesic activity in chronic pain models” (J Med Chem, 1998)

What was measured:
[1] = biological target: Substance-P receptor (Homo sapiens, UniProt P25103); test: In vitro binding affinity towards Tachykinin receptor 1 by measuring its ability to displace [3H]SP (0.6 nM) binding to membranes from Cos-7 cells transiently transfected with the hNK-1R; assay type: cell membranes
Chain of Substance-P receptor (Homo sapiens, UniProt P25103) (P25103 whole entry): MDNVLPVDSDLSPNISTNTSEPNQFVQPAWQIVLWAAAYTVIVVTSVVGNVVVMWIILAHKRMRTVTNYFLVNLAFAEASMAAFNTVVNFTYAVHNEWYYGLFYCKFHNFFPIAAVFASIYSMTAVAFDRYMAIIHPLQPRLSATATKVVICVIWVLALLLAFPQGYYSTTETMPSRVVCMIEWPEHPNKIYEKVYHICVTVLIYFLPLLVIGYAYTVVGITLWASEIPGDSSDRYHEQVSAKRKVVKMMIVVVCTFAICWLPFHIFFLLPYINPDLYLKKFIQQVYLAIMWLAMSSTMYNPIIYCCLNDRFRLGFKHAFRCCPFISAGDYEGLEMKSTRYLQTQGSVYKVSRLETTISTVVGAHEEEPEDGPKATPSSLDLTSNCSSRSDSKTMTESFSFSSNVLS

[2] = biological target: T1, Substance-P receptor (Cavia porcellus, UniProt P30547); test: Tested for Tachykinin receptor 1 […] activity by measuring its ability to inhibit contractions evoked by [Sar9,Met(O2)11]-SP (4 nM) in guinea pig ileum; assay type: functional, tissue-based
T1 sequence (P30547 whole entry): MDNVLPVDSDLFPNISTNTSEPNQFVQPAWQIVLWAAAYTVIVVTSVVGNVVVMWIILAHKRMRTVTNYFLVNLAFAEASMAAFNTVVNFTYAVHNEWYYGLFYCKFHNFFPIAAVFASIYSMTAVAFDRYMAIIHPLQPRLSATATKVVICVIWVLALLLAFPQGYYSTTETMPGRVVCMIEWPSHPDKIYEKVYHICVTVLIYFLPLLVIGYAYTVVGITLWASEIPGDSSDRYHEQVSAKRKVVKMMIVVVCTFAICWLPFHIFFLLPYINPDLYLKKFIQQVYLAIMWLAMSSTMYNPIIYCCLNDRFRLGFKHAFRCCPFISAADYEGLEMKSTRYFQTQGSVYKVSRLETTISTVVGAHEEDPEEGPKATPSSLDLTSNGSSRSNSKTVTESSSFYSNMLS
How it was run: (§1)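 Guinea pig ileum contracted by [Sar9Met(O2)11]SP (4.0 nM), repeated at least five times until stable. Antagonist added 2 min before agonist; at least three concentrations, each tested three times. IC50 read from log10 concentration–response curve; mean ± SEM of three separate experiments.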

[3] = biological target: T1, Substance-P receptor; test: Tachykinin receptor 1 antagonistic activity as inhibition of contractions evoked by 4 nM [Sar9,Met(O2)11]-SP in guinea pig ileum; assay type: functional, tissue-based; how it was run: as §1
[4] = system: Cavia porcellus; test: In vivo inhibition of hyperalgesia at 30 mg/kg po dose and 3h after dosing in guinea pig; assay type: functional
How it was run: (§2)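 Guinea pigs got 1% carrageenan (100 μL) intraplantar in one hind paw. Mechanical hyperalgesia was read 24 h later, before dosing. Compound was given orally at 30 mg/kg in 10% DMSO in 1% tragacanth or as a microemulsion. Readings were taken at intervals up to 6 h, and the value is percentage reversal of predose hyperalgesia.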

[5] = system: Cavia porcellus; test: The compound was evaluated for its %inhibition of hyperalgesia at 30 mg/kg po dose and 1 hr after dosing; assay type: functional; how it was run: as §2
[6] = organism: Cavia porcellus; test: The effective dose of compound used to inhibit 30% of hyperalgesia in guinea pig; assay type: functional
How it was run: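 Hyperalgesia was induced in guinea pigs with intraplantar 1% carrageenan (100 μL) in one hind paw. Mechanical hyperalgesia was assessed 24 h later, then oral doses were given in 10% DMSO/1% tragacanth or a microemulsion. ED30, the dose giving 30% inhibition of hyperalgesia, was taken from dose–response data 3 h after dosing (n = 3).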

SMILES	Ki [1]	also measured
CN(Cc1ccccc1)C(=O)[C@H](CCc1ccccc1)NC(=O)[C@@H]1CCCN1/C(S)=N/Cc1ccccc1Cl		IC50 [1]: 206 nM
CN(Cc1ccccc1)C(=O)[C@H](Cc1ccc2ccccc2c1)NC(=O)[C@@H]1CCCN1C(=O)Nc1ccccc1O	2.6 nM	
CN(Cc1ccccc1)C(=O)[C@H](Cc1ccccc1)NC(=O)[C@@H]1CCCN1C(=O)NCc1ccccc1Cl		IC50 [1]: 590 nM
CC(=O)Nc1ccccc1NC(=O)N1CCC[C@H]1C(=O)N[C@@H](Cc1ccc2ccccc2c1)C(=O)N(C)Cc1ccccc1		IC50 [2]: 7.5 nM
CN(Cc1ccccc1)C(=O)[C@H](Cc1ccc2ccccc2c1)NC(=O)[C@@H]1CCCN1C(=O)Nc1ccccc1	0.88 nM	IC50 [3]: 5 nM; inhibition in vivo at 30 mg/kg [4]: 26%
CN(Cc1ccccc1)C(=O)[C@H](Cc1ccc2ccccc2c1)NC(=O)[C@@H]1CCCN1C(=O)Nc1cccc([N+](=O)[O-])c1	2.3 nM	
CN(Cc1ccccc1)C(=O)[C@H](Cc1ccc2ccccc2c1)NC(=O)[C@@H]1CCCN1C(=O)Nc1ccc(F)cc1	2.2 nM	IC50 [3]: 17.3 nM
CN(Cc1ccccc1)C(=O)[C@H](Cc1ccccc1)NC(=O)[C@@H]1CCCN1C(=S)NCc1ccccc1F		IC50 [1]: 290 nM
CN(Cc1ccccc1)C(=O)[C@H](Cc1ccccc1)NC(=O)[C@@H]1CCCN1C(=S)NCc1cc(C(F)(F)F)cc(C(F)(F)F)c1	78.6 nM	
CN(Cc1ccccc1)C(=O)[C@H](Cc1ccc2ccccc2c1)NC(=O)[C@@H]1CCCN1C(=O)Nc1ccccc1C(F)(F)F	18.2 nM	
CN(Cc1ccccc1)C(=O)[C@@H](Cc1ccccc1)NC(=O)[C@H]1CCCN1/C(S)=N/c1ccccc1Br		IC50 [1]: 1000 nM
CN(Cc1ccccc1)C(=O)[C@H](Cc1ccc2ccccc2c1)NC(=O)[C@@H]1CCCN1C(=O)Nc1cccc(C(N)=O)c1	5 nM	
CN(Cc1ccccc1)C(=O)[C@H](Cc1ccc2ccccc2c1)NC(=O)[C@@H]1CCCN1C(=O)Nc1cccnc1	6.7 nM	inhibition in vivo at 30 mg/kg [5]: 14%; IC50 [3]: 4.2 nM
CN(Cc1ccccc1)C(=O)[C@H](Cc1ccc2ccccc2c1)NC(=O)[C@@H]1CCCN1C(=O)Nc1ccccc1F	3.5 nM	
CN(Cc1ccccc1)C(=O)[C@H](Cc1ccc2ccccc2c1)NC(=O)[C@@H]1CCCN1C(=O)Nc1ccccc1C(=O)O	172 nM	
CN(CCc1ccccc1)C(=O)[C@H](Cc1ccccc1)NC(=O)[C@@H]1CCCN1C(=S)NCc1ccccc1Cl		IC50 [1]: 2500 nM
CN(Cc1cc(C(F)(F)F)cc(C(F)(F)F)c1)C(=O)[C@H](Cc1ccccc1)NC(=O)[C@@H]1CCCN1C(=S)NCc1ccccc1Cl	26.9 nM	

SMILES	Ki [1]	also measured
CN(Cc1ccccc1)C(=O)[C@H](Cc1ccc2ccccc2c1)NC(=O)[C@@H]1CCCN1C(=O)Nc1ccccc1C(N)=O	0.8 nM	IC50 [3]: 1.9 nM; inhibition in vivo at 30 mg/kg [4]: 35%; ED30 [6]: 15.7 mg/kg
COCc1ccccc1NC(=O)N1CCC[C@H]1C(=O)N[C@@H](Cc1ccc2ccccc2c1)C(=O)N(C)Cc1ccccc1	1 nM	IC50 [3]: 1.2 nM; inhibition in vivo at 30 mg/kg [4]: 67%; ED30 [6]: 1.2 mg/kg
CN(Cc1ccncc1)C(=O)[C@H](Cc1ccccc1)NC(=O)[C@@H]1CCCN1C(=S)NCc1ccccc1Cl		IC50 [1]: 10000 nM
CN(Cc1ccccc1)C(=O)[C@H](Cc1ccc2ccccc2c1)NC(=O)[C@@H]1CCCN1C(=O)Nc1cccc(C#N)c1	4.2 nM	IC50 [3]: 2.6 nM; inhibition in vivo at 30 mg/kg [4]: 38%
CN(Cc1ccccc1)C(=O)[C@H](Cc1ccc2ccccc2c1)NC(=O)[C@@H]1CCCN1C(=O)Nc1ccccc1C#N	1.1 nM	IC50 [3]: 1 nM; inhibition in vivo at 30 mg/kg [4]: 42%; ED30 [6]: 2.1 mg/kg
CN(Cc1ccccc1)C(=O)[C@H](Cc1ccc2ccccc2c1)N(C)C(=O)[C@@H]1CCCN1C(=S)NCc1ccccc1Cl	1.7 nM	
CN(Cc1ccccc1)C(=O)[C@@H](Cc1ccccc1)NC(=O)[C@H]1CCCN1C(=S)Nc1ccccc1Cl		IC50 [1]: 3200 nM
CN(Cc1ccccc1)C(=O)[C@H](Cc1ccc2ccccc2c1)NC(=O)[C@@H]1CCCN1C(=O)Nc1cccc(F)c1	0.7 nM	IC50 [3]: 6.8 nM; inhibition in vivo at 30 mg/kg [4]: 10%
CN(C)C(=O)c1ccccc1NC(=O)N1CCC[C@H]1C(=O)N[C@@H](Cc1ccc2ccccc2c1)C(=O)N(C)Cc1ccccc1	6.1 nM	
CN(C(=O)[C@H](Cc1ccccc1)NC(=O)[C@@H]1CCCN1C(=S)NCc1ccccc1Cl)c1ccccc1		IC50 [1]: 100000 nM
CN(Cc1ccccc1)C(=O)[C@H](Cc1ccc2ccccc2c1)NC(=O)[C@@H]1CCCN1C(=O)Nc1ccc(C#N)cc1	1.1 nM	IC50 [3]: 2.4 nM; inhibition in vivo at 30 mg/kg [4]: 32%
Cc1ccccc1C/N=C(\S)N1CCC[C@H]1C(=O)N[C@@H](Cc1ccccc1)C(=O)N(C)Cc1ccccc1		IC50 [1]: 410 nM
CN(Cc1ccccc1)C(=O)[C@H](Cc1ccc2ccccc2c1)NC(=O)[C@@H]1CCCN1C(=O)Nc1ccccc1N		IC50 [3]: 21 nM
COC(=O)c1ccccc1NC(=O)N1CCC[C@H]1C(=O)N[C@@H](Cc1ccc2ccccc2c1)C(=O)N(C)Cc1ccccc1	0.3 nM	IC50 [3]: 6 nM
O=C(NCCc1c[nH]c2ccccc12)[C@H](Cc1ccccc1)NC(=O)[C@@H]1CCCN1C(=S)NCc1ccccc1Cl		IC50 [1]: 3700 nM
CNC(=O)c1ccccc1NC(=O)N1CCC[C@H]1C(=O)N[C@@H](Cc1ccc2ccccc2c1)C(=O)N(C)Cc1ccccc1	3.8 nM	IC50 [3]: 3 nM

Continued, in another order:

Ki [1]	SMILES	also measured
7.2 nM	CN(Cc1ccccc1)C(=O)[C@H](Cc1ccc(-c2ccccc2)cc1)NC(=O)[C@@H]1CCCN1/C(S)=N/Cc1ccccc1Cl	
29.4 nM	CN(Cc1ccccc1)C(=O)[C@@H](NC(=O)[C@@H]1CCCN1C(=S)NCc1ccccc1Cl)C(c1ccccc1)c1ccccc1	
5 nM	CN(Cc1ccccc1)C(=O)[C@H](Cc1ccc(Cl)c(Cl)c1)NC(=O)[C@@H]1CCCN1/C(S)=N/Cc1ccccc1Cl	
1010 nM	CN(Cc1ccccc1)C(=O)[C@H](Cc1ccccc1)NC(=O)[C@@H]1CCCN1/C(S)=N/Cc1ccccc1	
13.7 nM	CN(Cc1ccccc1)C(=O)[C@H](Cc1cccc2ccccc12)NC(=O)[C@@H]1CCCN1/C(S)=N/Cc1ccccc1Cl	
16.7 nM	CN(Cc1ccccc1)C(=O)[C@H](Cc1c[nH]c2ccccc12)NC(=O)[C@@H]1CCCN1C(=S)NCc1ccccc1Cl	
77.6 nM	CN(Cc1ccccc1)C(=O)[C@H](Cc1ccccc1)NC(=O)[C@@H]1CCCN1/C(S)=N/Cc1ccccc1[N+](=O)[O-]	
18.5 nM	CN(Cc1ccccc1)C(=O)[C@H](Cc1ccccc1)NC(=O)[C@@H]1CCCN1C(=N)NCc1ccccc1Cl	
4.7 nM	CN(Cc1ccccc1)C(=O)[C@H](Cc1cn(C)c2ccccc12)NC(=O)[C@@H]1CCCN1/C(S)=N/Cc1ccccc1Cl	
1.7 nM	CN(Cc1ccccc1)C(=O)[C@H](Cc1ccc2ccccc2c1)NC(=O)[C@@H]1CCCN1C(=O)Nc1ccccc1CO	
27.2 nM	CN(Cc1ccccc1)C(=O)[C@H](Cc1ccccc1)NC(=O)[C@@H]1CCCN1/C(S)=N/Cc1ccccc1C(F)(F)F	
17.1 nM	CN(Cc1cccc2ccccc12)C(=O)[C@H](Cc1ccccc1)NC(=O)[C@@H]1CCCN1C(=S)NCc1ccccc1Cl	
36 nM	CN(Cc1ccc2ccccc2c1)C(=O)[C@H](Cc1ccccc1)NC(=O)[C@@H]1CCCN1/C(S)=N/Cc1ccccc1Cl	
0.5 nM	CN(Cc1ccccc1)C(=O)[C@H](Cc1ccc2ccccc2c1)NC(=O)[C@@H]1CCCN1C(=N)NCc1ccccc1Cl	
29.7 nM	CN(Cc1ccccc1)C(=O)[C@H](Cc1ccccc1)NC(=O)[C@@H]1CCCN1C(=S)NCc1ccccc1Br	
38 nM	CN(Cc1ccccc1)C(=O)[C@H](Cc1ccccc1)N(C)C(=O)[C@@H]1CCCN1/C(S)=N/Cc1ccccc1Cl	
2.3 nM	CN(Cc1ccccc1)C(=O)[C@H](Cc1ccc2ccccc2c1)NC(=O)[C@@H]1CCCN1C(=O)NCc1ccccc1Cl	
48 nM	CN(CCc1c[nH]c2ccccc12)C(=O)[C@H](Cc1ccccc1)NC(=O)[C@@H]1CCCN1/C(S)=N/Cc1ccccc1Cl	
25.9 nM	CN(Cc1ccccc1)C(=O)[C@H](Cc1ccccc1)NC(=O)[C@@H]1CCCN1/C(S)=N/Cc1c(Cl)cccc1Cl	
29.9 nM	CN(Cc1ccccc1)C(=O)[C@H](Cc1ccccc1)NC(=O)[C@@H]1CCCN1C(=S)NCc1ccccc1Cl	
80 nM	CN(Cc1ccccc1)C(=O)[C@H](Cc1ccccc1)NC(=O)[C@@H]1CCCN1C(=S)Nc1ccccc1 (single isomer, unassigned)	
